From PubChem BioAssay
PostGolgi yeast – phenotypic screen on post-Golgi transport, primary screen. post-Golgi transport phenotypic cell assay. inhibition, % at 10 µM. 98,000 tested, 0.9% active. AID 739, 2007;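 also: yeast cells grown in 1536-well plates; yeast grown about 18 h at 30C before absorbance read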
Ecoli tolC – growth inhibitors of E. coli tolC mutant, primary screen, strain BW25113 ΔtolC::kan, 384-well; 65,000 tested, 2.2% active; OD615; growth inhibition, % at 10 µM (by protocol); AID 573, 2007;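 active = growth inhibition at or above a cutoff equal to the mean over every tested compound plus 3 SD, cut at about 60% in these data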;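 also: growth measured after 20 h incubation at 37 °C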
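Material: E. coli BW25113 ΔtolC::kan, tolC deletion mutant strain. Measure: percent growth inhibition. Schedule: 37 °C, 20 h exposure. Doses: single-point testing at 10 µM. Signal: A615 absorbance measurement. Buffer or medium: kanamycin-containing LB broth (50 µg/mL).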
PLAP act – PLAP enzyme activators, biochemical, luminescence, HTS | 96,000 tested, 1.2% active | activation fold at 20 µM | Alkaline phosphatase, placental type (Homo sapiens), P05187 | AID 696, 2007 | purified PLAP enzyme, luminescent substrate read-out; active compounds read high; in the data active = activation fold above about 2
Target sequence (P05187 whole entry, looked up): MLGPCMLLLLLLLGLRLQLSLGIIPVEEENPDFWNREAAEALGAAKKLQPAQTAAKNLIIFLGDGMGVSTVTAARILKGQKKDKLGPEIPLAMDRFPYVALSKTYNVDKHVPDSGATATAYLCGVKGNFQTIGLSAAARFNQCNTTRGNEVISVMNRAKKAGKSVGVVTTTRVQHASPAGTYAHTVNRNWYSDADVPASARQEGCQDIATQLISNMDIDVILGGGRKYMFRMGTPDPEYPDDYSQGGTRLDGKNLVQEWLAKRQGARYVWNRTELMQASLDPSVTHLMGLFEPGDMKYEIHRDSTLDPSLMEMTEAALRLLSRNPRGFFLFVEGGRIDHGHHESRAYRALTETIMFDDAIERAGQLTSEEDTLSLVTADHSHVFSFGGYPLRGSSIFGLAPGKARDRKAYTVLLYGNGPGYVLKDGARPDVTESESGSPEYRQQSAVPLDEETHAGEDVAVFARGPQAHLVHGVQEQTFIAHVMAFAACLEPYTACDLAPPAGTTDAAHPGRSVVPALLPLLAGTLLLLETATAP
E coli WT exp – growth inhibitors of wild-type E. coli, primary screen, strain BW25113, expanded library, OD600 | OD600 absorbance | growth inhibition, % at 100 µM | 98,000 tested, 0.15% active | AID 710, 2007;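 active = growth inhibition above about 50% at one test dose, limit read from the data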;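 also: growth measured after 20 h incubation at 37 °C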
PostGolgi ctrl – growth inhibition of yeast control strain, primary screen, counter-screen for post-Golgi transport modulator project. efflux-deficient yeast background strain, growth absorbance A615, 16 h. inhibition, % at 10 µM. 98,000 tested, 5% active
Of the large screens only hits and unclear results are named; the others gave an inactive call. A selection: hits, their analogues and other compounds. The true share with any hit is near 7.2%. Rule as the data show it, unless noted: active = inhibition above about 30%; inactive = the rest.

CCC(C)(C)NC(=O)Cc1ccc(OC)c(OC)c1	none (no result: Ecoli tolC)
O=C(Nc1ccccc1)OCc1cc(-c2ccccc2Cl)on1	PostGolgi ctrl 33.2 (no result: Ecoli tolC)
COc1ccc(S(=O)(=O)N2CCC(C(=O)N3CCc4ccccc4C3)CC2)cc1Cl	PostGolgi ctrl 49 (no result: Ecoli tolC)
c1ccc(CCn2nnnc2C(c2cccnc2)N2CCN(c3ccccc3)CC2)cc1 (stereo not drawn)	PostGolgi yeast 61.5, PostGolgi ctrl 43.0
CC1CCCCN1CCNC(=O)Cn1nc(-c2ccccc2)ccc1=O (stereo not drawn)	PostGolgi yeast 39.5
C=CCn1c(NCc2ccccc2)nc2ccccc21	none
CN1C(=O)Cc2cc(S(=O)(=O)N3CCOCC3)ccc21	PostGolgi ctrl 51
CCOC(=O)c1c(-c2ccc(C)o2)csc1NC(=O)CN1CCN(CC)CC1	none
CCOC(=O)C(CSCC(=O)c1ccc(Cl)cc1Cl)NC(=O)OC(C)(C)C (stereo not drawn)	PLAP act 2 (no result: Ecoli tolC)
CCOC(=O)CS(=O)(=O)c1nc(-c2ccccc2)cc(C(F)(F)F)n1	none (no result: PostGolgi yeast, E coli WT exp, PostGolgi ctrl)
CCOC(=O)C1=C(N)N2C(=O)C(C)SC2=C(C(=O)OC)C1c1ccccc1OC (stereo not drawn)	PostGolgi yeast 110, PostGolgi ctrl 75
Cc1ccc(S(=O)(=O)c2nc(Nc3nccs3)sc2Cl)cc1	Ecoli tolC 98.4, PostGolgi ctrl 51.9
O=C(NNC(=O)C1CCCO1)c1ccccc1Cl (stereo not drawn)	PLAP act 2 (no result: Ecoli tolC)
Nn1c(Cc2cccc3ccccc23)nnc1SCC(=O)NC1CCS(=O)(=O)C1 (stereo not drawn)	PLAP act 2
Cc1ccc(-c2noc(CCC(=O)NCCc3ccccc3Cl)n2)cc1	none
CCCCc1ccc(NS(=O)(=O)c2cccs2)cc1	PostGolgi ctrl 37 (no result: Ecoli tolC)
CC1(C)CC(=O)C2=C(C1)N(c1ccccc1)C(=O)CC2c1ccsc1 (stereo not drawn)	none (no result: Ecoli tolC)
Cc1ccc(NC(=O)CSCC(=O)N2c3ccccc3CCc3ccccc32)cc1	none (no result: Ecoli tolC)
Clc1ccc(-c2nnnn2-c2ccc(Cl)c(Cl)c2)cc1Cl	none (no result: Ecoli tolC)
O=C(NCCc1ccccc1)C(=O)NCC1CCCO1 (stereo not drawn)	none (no result: Ecoli tolC)
Clc1cccc(-c2cc3nc4c(c(NCc5ccco5)n3n2)CCCC4)c1	PostGolgi ctrl 55 (no result: Ecoli tolC)
Cc1ccc(C)c(N2CCN(CC(=O)Nc3ccc([N+](=O)[O-])cc3C(=O)Nc3ccccc3F)CC2)c1	PostGolgi ctrl 38 (no result: Ecoli tolC)
COc1ccc(OC)c(/C=N/N(C)c2ccccc2)c1	PostGolgi ctrl 32 (no result: Ecoli tolC)
O=C(CCC1N=C2c3ccccc3N=C(SCc3ccccc3Cl)N2C1=O)NCc1ccco1 (stereo not drawn)	PostGolgi ctrl 36.8
CC(C)On1c(SC(C)C)nc2ccccc2c1=O	none (no result: Ecoli tolC)
CC(C)(C)c1ccccc1OCC(=O)Nc1ncn[nH]1	PLAP act 2
CC1CCCN(c2nc3c(c(=O)[nH]c(=O)n3C)n2CCCc2ccccc2)C1 (stereo not drawn)	PostGolgi ctrl 35
O=C(Nc1ccccc1Cl)ON=C1c2ccccc2-c2ccccc21	none (no result: Ecoli tolC)
Cc1nc2cc(-c3ccc(Cl)cc3)nn2c(C)c1CCC(=O)NCc1ccco1	PostGolgi ctrl 32 (no result: Ecoli tolC)
O=C(Nc1nnc(-c2ccc3c(c2)CCCC3)o1)c1ccc(Cl)cc1Cl	PostGolgi yeast 85 (no result: Ecoli tolC)
CCN(CC)C(=O)Cn1nc(C)c2ccccc2c1=O	none (no result: Ecoli tolC)
Cn1c(C(=O)OC(C(=O)NC2CCCCC2)c2cccnc2)cc2sccc21 (stereo not drawn)	none (no result: Ecoli tolC)
COc1cccc(-c2nn3c(-c4cccc(C)c4)nnc3s2)c1	PostGolgi ctrl 44
Cc1nc(NC(=O)c2cc3c(C)nn(-c4ccccc4)c3s2)sc1C(=O)Nc1ccccc1	PLAP act 2.3 (no result: Ecoli tolC)
Cc1[nH]c2ccc(-c3nnc(SCC(=O)NCc4ccco4)n3Cc3ccccc3)cc2c1C	PLAP act 2.1
Oc1ccc(N2CCN(C(c3cccnc3)c3nnnn3Cc3ccccc3)CC2)cc1 (stereo not drawn)	none
O=c1[nH]c(CN2CCCCC2)nc2c1C1(CCCC1)Cc1ccccc1-2	none (no result: PostGolgi yeast, PLAP act, E coli WT exp, PostGolgi ctrl)
CCCCn1nc2cc(C(=O)NCc3ccccc3)ccc2c1OCC	none (no result: Ecoli tolC)
O=C(Nc1ccc(/C=C/c2nc3ccccc3o2)cc1)c1ccc(F)cc1	none (no result: Ecoli tolC)
Nc1nnc(Cc2ccc(Cl)c(Cl)c2)s1	none
C=CCn1c(COc2ccc(Cl)cc2)nnc1SCc1ccc(C#N)cc1	PostGolgi yeast 46.8, PostGolgi ctrl 40.7
CCn1c2ccccc2c2nnc(SCc3ccc(C(=O)OC)o3)nc21	PostGolgi ctrl 42
O=C(OCn1ncc(Cl)c(Cl)c1=O)c1ccc(F)cc1	PostGolgi yeast 33 (no result: Ecoli tolC)
C/C(=N\NC(=O)CSCc1ccc(Cl)cc1)c1ccc2c(c1)OCCO2	PostGolgi ctrl 31.4 (no result: Ecoli tolC)
CCCc1nc(SCC(=O)N2CCC(Cc3ccccc3)CC2)c2c(=O)n(C)c(=O)n(C)c2n1	Ecoli tolC 75, PostGolgi ctrl 38
Cc1nn(-c2ccccc2)c(C)c1/C=N/O	none
O=C1CC(c2cccc(Br)c2)c2cc3c(cc2N1)CCC3 (stereo not drawn)	PostGolgi ctrl 90 (no result: Ecoli tolC)
CC(=O)N1c2c(ccc3ccccc23)C(C)CC12CCCCC2 (stereo not drawn)	PostGolgi ctrl 38 (no result: Ecoli tolC)
C=CCn1c(N2C(=O)CC(Cc3ccccc3)C2=O)nc2ccccc21 (stereo not drawn)	PLAP act 2.5
CCOC(=O)N1CCC(c2cc(=O)n3[nH]c(-c4ccccc4)cc3n2)CC1	none
CCn1c2ccccc2c2cc(NC(=O)c3ccco3)ccc21	Ecoli tolC 87
CCOC(=O)CSc1nc(N)c(C(=O)Nc2ccc(N(C)C)cc2)s1	none
CN(CC(=O)Nc1nc2ccccc2s1)S(=O)(=O)c1ccc(Cl)cc1	PostGolgi ctrl 31 (no result: Ecoli tolC)
O=C(c1ccco1)N1CCC(c2ccccc2)C1 (stereo not drawn)	none
Cc1ccccc1N1CCN(Cc2c(C#N)c3ccccc3n2C)CC1	none
CCOc1ccc(-c2nc(N)ncc2Oc2cccc(OC)c2)c(O)c1	none (no result: Ecoli tolC)
O=C(CCN1C(=O)C2C3C=CC(C3)C2C1=O)NCCN1CCCc2ccccc21 (stereo not drawn)	PostGolgi ctrl 38.5
CC1CCCC(NC(=O)CN(C)S(=O)(=O)c2cccc3cccnc23)C1C (stereo not drawn)	none
Fc1ccc(N2CCN(C(c3cccs3)c3nnnn3CCc3ccccc3)CC2)cc1 (stereo not drawn)	PostGolgi ctrl 37.1 (no result: PLAP act)
CCOC(=O)C1=C(C)NC(=O)NC1c1cccc(O)c1 (stereo not drawn)	none
C[N+](C)(C)CCCCCCCCCC[N+](C)(C)C	none (no result: PostGolgi yeast, PLAP act, E coli WT exp, PostGolgi ctrl)
O=C(Nc1nc2ccccc2[nH]1)C12CC3CC(CC(C3)C1)C2	none (no result: Ecoli tolC)
Cn1c(=O)c2ncn(CC(=O)NCCOc3ccccc3)c2n(C)c1=O	PostGolgi yeast 30
O=C(NCc1ccc2c(c1)OCO2)c1ccc(CS(=O)(=O)c2cccc(C(F)(F)F)c2)o1	PostGolgi yeast 95.6
COC(=O)c1sc2nc(CSc3nc4ccc(C)cc4[nH]3)[nH]c(=O)c2c1C	PLAP act 2 (no result: Ecoli tolC)
COc1ccc(CC(=O)Nc2ccc3c(c2)CCC3)cc1OC	PLAP act 2.1 (no result: Ecoli tolC)
N#Cc1c(C(F)(F)F)cc(-c2ccco2)nc1SCc1ccncc1	PostGolgi ctrl 49
